From ChEMBL document CHEMBL4033712, “Synthesis and biological evaluation of new C-12(α/β)-(N-) sulfamoyl-phenylamino-14-deoxy-andrographolide derivatives as potent anti-cancer agents” (Bioorg Med Chem Lett, 2017)

Experiments:
Assay type in all cases: functional
CCRF-CEM = test: Growth inhibition of human CCRF-CEM cells incubated for 48 hrs by sulforhodamine B assay
Outline: (§1)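 NCI-60 five-dose screen at 0.01, 0.1, 1, 10 and 100 µM, 48 h incubation, sulforhodamine B end point. GI50 (50% decrease in net growth), TGI (total growth inhibition) and LC50 (net 50% loss of initial cells) taken from log concentration versus % growth inhibition curves.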

HL-60(TB) = test: Growth inhibition of human HL-60(TB) cells incubated for 48 hrs by sulforhodamine B assay; settings: HL-60, 48 h
Outline: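 NCI-60 five-dose screen at 0.01, 0.1, 1, 10 and 100 µM for 48 h, sulforhodamine B read-out. GI50 taken from log concentration versus % growth inhibition curves as the concentration giving 50% decrease in net cell growth.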

K562 = test: Growth inhibition of human K562 cells incubated for 48 hrs by sulforhodamine B assay; settings: K562, 48 h; outline: as §1
RPMI-8226 = test: Growth inhibition of human RPMI8226 cells incubated for 48 hrs by sulforhodamine B assay; settings: RPMI-8226, 48 h
Outline: (§2)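 NCI 60 human tumour cell line panel, five-dose study at 0.01, 0.1, 1, 10 and 100 µM, 48 h incubation. Sulforhodamine B protein-binding dye end point. GI50 (50% decrease in net cell growth), TGI (total growth inhibition) and LC50 (net 50% loss of initial cells) read from log concentration versus % growth inhibition curves.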

HOP-62 = test: Growth inhibition of human HOP62 cells incubated for 48 hrs by sulforhodamine B assay; settings: HOP-62, 48 h; outline: as §1
NCI-H23 = test: Growth inhibition of human NCI-H23 cells incubated for 48 hrs by sulforhodamine B assay; settings: NCI-H23, 48 h; outline: as §1
NCI-H322M = test: Growth inhibition of human NCI-H322M cells incubated for 48 hrs by sulforhodamine B assay; outline: as §1
NCI-H460 = test: Growth inhibition of human NCI-H460 cells incubated for 48 hrs by sulforhodamine B assay; settings: NCI-H460, 48 h; outline: as §1
NCI-H522 = test: Growth inhibition of human NCI-H522 cells incubated for 48 hrs by sulforhodamine B assay; settings: NCI-H522, 48 h; outline: as §1
HT-29 = test: Growth inhibition of human HT-29 cells incubated for 48 hrs by sulforhodamine B assay; settings: HT-29, 48 h; outline: as §1
KM12 = test: Growth inhibition of human KM12 cells incubated for 48 hrs by sulforhodamine B assay; settings: KM12, 48 h; outline: as §1
SF-539 = test: Growth inhibition of human SF539 cells incubated for 48 hrs by sulforhodamine B assay; settings: SF-539, 48 h; outline: as §2
U-251 = test: Growth inhibition of human U251 cells incubated for 48 hrs by sulforhodamine B assay; settings: U-251, 48 h; outline: as §2
LOX IMVI = test: Growth inhibition of human LOXIMVI cells incubated for 48 hrs by sulforhodamine B assay; outline: as §1
SK-MEL-28 = test: Growth inhibition of human SK-MEL-28 cells incubated for 48 hrs by sulforhodamine B assay; settings: SK-MEL-28, 48 h; outline: as §2
UACC-257 = test: Growth inhibition of human UACC257 cells incubated for 48 hrs by sulforhodamine B assay; settings: UACC-257, 48 h; outline: as §2
IGROV-1 = test: Growth inhibition of human IGROV1 cells incubated for 48 hrs by sulforhodamine B assay; settings: IGROV-1, 48 h; outline: as §1
OVCAR-3 = test: Growth inhibition of human OVCAR3 cells incubated for 48 hrs by sulforhodamine B assay; settings: OVCAR-3, 48 h; outline: as §1
OVCAR-4 = test: Growth inhibition of human OVCAR4 cells incubated for 48 hrs by sulforhodamine B assay; settings: OVCAR-4, 48 h; outline: as §1
OVCAR-8 = test: Growth inhibition of human OVCAR8 cells incubated for 48 hrs by sulforhodamine B assay; settings: OVCAR-8, 48 h; outline: as §1
786-0 = test: Growth inhibition of human 786-0 cells incubated for 48 hrs by sulforhodamine B assay; settings: 786-0, 48 h; outline: as §1
A498 = test: Growth inhibition of human A498 cells incubated for 48 hrs by sulforhodamine B assay; settings: A498, 48 h; outline: as §1
ACHN = test: Growth inhibition of human ACHN cells incubated for 48 hrs by sulforhodamine B assay; outline: as §1
CAKI-1 = test: Growth inhibition of human Caki1 cells incubated for 48 hrs by sulforhodamine B assay; settings: CAKI-1, 48 h; outline: as §1
SN12C = test: Growth inhibition of human SN12C cells incubated for 48 hrs by sulforhodamine B assay; outline: as §2
UO-31 = test: Growth inhibition of human UO31 cells incubated for 48 hrs by sulforhodamine B assay; settings: UO-31, 48 h; outline: as §2
DU-145 = test: Growth inhibition of human DU145 cells incubated for 48 hrs by sulforhodamine B assay; settings: DU-145, 48 h; outline: as §1
BT-549 = test: Growth inhibition of human BT549 cells incubated for 48 hrs by sulforhodamine B assay; settings: BT-549, 48 h; outline: as §1
[1] = read-out: LC50 (the source's name)

C=C1CC[C@@H]2[C@](C)(COC(C)=O)[C@H](OC(C)=O)CC[C@@]2(C)[C@H]1CC(Nc1ccc(S(=O)(=O)Nc2cc(C)on2)cc1)C1=CCOC1=O (some centres undefined)
GI50 (CCRF-CEM): 0.47 µM
TGI (CCRF-CEM): 2.71 µM
CC50 (CCRF-CEM; [1]): > 100 µM
GI50 (HL-60(TB)): 1.39 µM
TGI (HL-60(TB)): 3.69 µM
CC50 (HL-60(TB); [1]): 9.82 µM
GI50 (K562): 1.57 µM
TGI (K562): 8.42 µM
CC50 (K562; [1]): > 100 µM
GI50 (RPMI-8226): 1.54 µM
TGI (RPMI-8226): 5.42 µM
CC50 (RPMI-8226; [1]): > 100 µM
GI50 (HOP-62): 8.88 µM
TGI (HOP-62): 22.9 µM
CC50 (HOP-62; [1]): 56.9 µM
GI50 (NCI-H23): 2.31 µM
TGI (NCI-H23): 5.9 µM
CC50 (NCI-H23; [1]): 31.4 µM
GI50 (NCI-H322M): 4.68 µM
TGI (NCI-H322M): 16.1 µM
CC50 (NCI-H322M; [1]): 44.6 µM
GI50 (NCI-H460): 2.35 µM
TGI (NCI-H460): 5.7 µM
CC50 (NCI-H460; [1]): 27.7 µM
GI50 (NCI-H522): 1.04 µM
TGI (NCI-H522): 2.42 µM
CC50 (NCI-H522; [1]): 5.61 µM
GI50 (HT-29): 1.58 µM
TGI (HT-29): 3.09 µM
CC50 (HT-29; [1]): 6.04 µM
GI50 (KM12): 1.83 µM
TGI (KM12): 3.69 µM
CC50 (KM12; [1]): 7.42 µM
GI50 (SF-539): 1.59 µM
TGI (SF-539): 3.06 µM
CC50 (SF-539; [1]): 5.89 µM
GI50 (U-251): 1.89 µM
TGI (U-251): 3.4 µM
CC50 (U-251; [1]): 6.12 µM
GI50 (LOX IMVI): 1.18 µM
TGI (LOX IMVI): 2.54 µM
CC50 (LOX IMVI; [1]): 5.46 µM
GI50 (SK-MEL-28): 2.02 µM
LC50 (50% net cell kill) (SK-MEL-28): 9.2 µM
TGI (SK-MEL-28): 4.31 µM
GI50 (UACC-257): 2.95 µM
TGI (UACC-257): 6.19 µM
CC50 (UACC-257; [1]): 18.7 µM
GI50 (IGROV-1): 2.36 µM
TGI (IGROV-1): 6.51 µM
CC50 (IGROV-1; [1]): 76.2 µM
GI50 (OVCAR-3): 1.66 µM
TGI (OVCAR-3): 3.09 µM
CC50 (OVCAR-3; [1]): 5.75 µM
GI50 (OVCAR-4): 2.91 µM
LC50 (OVCAR-4): 35.1 µM
TGI (OVCAR-4): 10.5 µM
GI50 (OVCAR-8): 1.88 µM
TGI (OVCAR-8): 4.3 µM
CC50 (OVCAR-8; [1]): 9.83 µM
GI50 (786-0): 1.96 µM
LC50 (concentration giving net 50% loss of initial cells) (786-0): 6.82 µM
TGI (786-0): 3.66 µM
GI50 (A498): 7.69 µM
LC50 (concentration giving net 50% loss of initial cells) (A498): 45 µM
TGI (A498): 20.3 µM
GI50 (ACHN): 1.71 µM
TGI (ACHN): 3.48 µM
CC50 (ACHN; [1]): 7.05 µM
GI50 (CAKI-1): 4.14 µM
TGI (CAKI-1): 14.7 µM
CC50 (CAKI-1; [1]): 38.6 µM
GI50 (SN12C): 1.73 µM
TGI (SN12C): 4.52 µM
CC50 (SN12C; [1]): 20.7 µM
GI50 (UO-31): 1.69 µM
LC50 (concentration giving net 50% loss of initial cells) (UO-31): 7.33 µM
TGI (UO-31): 3.52 µM
GI50 (DU-145): 2.43 µM
TGI (DU-145): 6.53 µM
CC50 (DU-145; [1]): 23 µM
GI50 (BT-549): 1.79 µM
TGI (BT-549): 3.47 µM
CC50 (BT-549; [1]): 6.73 µM
